Experimental data reported in ChEMBL document CHEMBL4513216, “Probing the Open Global Health Chemical Diversity Library for Multistage-Active Starting Points for Next-Generation Antimalarials” (ACS Infect Dis, 2020).

Assay: Toxicity liver stage against HepG2, at 10uM
Type: cell-based
Set-up: test concentration 10 uM, cell line HepG2-A16-CD81EGFP
Conditions: human, HepG2-A16-CD81EGFP cells; read-out: INHIBITION
Method in brief: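 Uninfected HepG2-A16-CD81EGFP cells, 3 × 10^3 per well, 1536-well, plated on prespotted compound at 10 μM final, parasite-free screening media added to match infected plates; puromycin 10 μM positive, DMSO 0.5% negative; run in parallel with 48 h PbLuc assay at 37 °C, 5% CO2; viability by CellTiter-Glo luminescence, normalized to controls.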

| Compound | cytotoxicity at 10 µM [%] |
| --- | --- |
| CCCC(C)(O)c1cc(C(N)=O)no1 (configuration not stated) | -5.4 |
| CCOC(=O)C1(Cc2ccccc2-c2ccccc2OC)CCNCC1 | -1.47 |
| CCn1nnc2c1C(COCCN(C)C)CN(S(C)(=O)=O)C2 (configuration not stated) | -2.69 |
| O=C(NCC1CCCCC1)NC1CCCc2c1cnn2CCO (configuration not stated) | -2.92 |
| Cc1noc(C)c1CN1CCc2ncnc(-c3cnn(C)c3)c2CC1 | -98.4 |
| CC(C)(C(=O)NCCC(=O)O)c1cccc(Br)c1 | 7.01 |
| O=S(=O)(CCCN1CCCC(Cn2cncn2)C1)c1ccccc1 (configuration not stated) | -11.7 |
| c1cncc(CN(CCCn2ccnc2)CC2CCOC2)c1 (configuration not stated) | 1.79 |
| CCc1c(C(=O)N2CCOC(C)(C)C2)cnn1-c1ccccn1 | -7.92 |
| Cn1cnc2c1CCN(Cc1cccc(OCC(N)=O)c1)C2 | -9.98 |
| CN(C)C(=O)N1CCc2c(nnn2C)C1COCc1ccccc1 (configuration not stated) | -8.39 |
| CC(NCC(=O)NCC(=O)Nc1ccc(F)cc1)c1cccs1 (configuration not stated) | 6.02 |
| COCC(=O)N1CCCCC1c1ccncn1 (configuration not stated) | -27.8 |
| Cc1csc2nc3n(c(=O)c12)CCN(C(=O)c1ccncc1)CC3 | -2.65 |
| CNC(=O)c1cn(C)c(-c2nc3cc(NC(C)=O)ccc3n2C)c1OC | -42.5 |
| COCc1cccc(NC(C)C(=O)N(C)Cc2ccccc2)c1 (configuration not stated) | -0.42 |
| CC(C)c1nc(S(=O)(=O)N(C)c2cc(F)ccc2F)c[nH]1 | 13.9 |
| CCOC(=O)CNC(=O)c1cc(-c2ccccc2)nc2ncnn12 | -5.75 |
| COCc1nnc2n1CCN(Cc1ccoc1)C2 | -2.56 |
| CC(OCC1CC1)C(=O)Nc1cccc(C(=O)Nc2ccccn2)c1 (configuration not stated) | 2.56 |
| CC(C)n1ccnc1CN1CCOC(CC2CCCCC2)C1 (configuration not stated) | -138 |
| O=C([C@H]1C[C@H]2OCC[C@H]2N(Cc2ccoc2)C1)N1CCCCO1 | -73.2 |
| NC(=O)c1ccc(S(=O)(=O)NCCc2ccccn2)cc1 | -16 |

| Compound | cytotoxicity at 10 µM [%] |
| --- | --- |
| COc1cc(-c2nc3c([nH]2)CCCNC3=O)ccc1O | 16.9 |
| c1ccc(CCc2noc(CN3CCC(N4CCSCC4)CC3)n2)cc1 | -8.01 |
| Cc1cnn(C(C)C2CC2)c1NC(=O)c1cnccn1 (configuration not stated) | -5.39 |
| Cn1c(SCC2OCCc3ccccc32)n[nH]c1=O (configuration not stated) | -5.76 |
| COc1ccc(CN2CCC3(CC2)NC(=O)CC3c2ccncc2)cc1 (configuration not stated) | 5.97 |
| COCCOc1ccc(CNc2nc3ccccc3o2)cn1 | 7.45 |
| O=C(NCc1cnc2n1CCN(CC1CC1)C2)C1CC1 | 5.06 |
| c1ccc2oc(CN3CCCC3c3noc(C4CC4)n3)nc2c1 (configuration not stated) | -4.04 |
| C=Cn1cc(CN2CCN(CC3(c4ccccc4)CC3)CC2)c(C)n1 | 1.78 |
| O=C(CCCN1CCOC1=O)Nc1cnn(-c2ccccc2Cl)c1 | -4.56 |
| O=C(O)[C@@H]1CN(C(=O)c2ccc(Cl)cc2)C[C@H]1c1cccc(F)c1 | -132 |
| O=C(Nc1cc(Cl)ccn1)c1nc(N2CCCC2)ncc1Cl | -9.26 |
| CCN(CC)CCNC(=O)c1ccc(-n2ccc3ccccc32)s1 | 8.01 |
| Cn1cccc(NC(=O)NCCc2cccc(O)c2)c1=O | -43.6 |
| CC(C)CC(NC(=O)c1cccs1)c1nc2cccnc2n1C (configuration not stated) | 7.27 |
| Cc1cc(NCc2ccccc2CN2CCCCC2)n2ncnc2n1 | -1.86 |
| CCc1nc(CSC2CCCN(c3cnn(C)c3)C2=O)cs1 (configuration not stated) | 14.1 |
| c1ccc(-c2noc(CCNC3CCOC4(CCOCC4)C3)n2)nc1 (configuration not stated) | -6.5 |
| O=S(=O)(NCC1COCCO1)c1ccc(C2CCCCC2)cc1 (configuration not stated) | 27.5 |
| c1ccc(-c2nnc(CNCC3CCCN3c3cccnn3)o2)cc1 (configuration not stated) | -10.5 |
| CCCNC(=O)c1cnc2n1CCCC2 | -3.19 |
| CCN1CCC(=O)N(C)Cc2cc(F)ccc21 | 9.78 |
| Cc1oc(C(=O)O)cc1S(=O)(=O)Nc1ccc(Cl)cc1F | -0.354 |

| Compound | cytotoxicity at 10 µM [%] |
| --- | --- |
| COC[C@@]12CCO[C@@H]1CCN(C(=O)C1CCSCC1)C2 | -104 |
| COc1ccccc1C(=O)N1CCC(Nc2ccc(C)nn2)CC1 | -4.05 |
| CS(=O)(=O)c1cccc(S(=O)(=O)NC(=O)CC2CCCCC2)c1 | -3.17 |
| C[C@H]1C[C@H]2CN(Cc3ccccn3)CC[C@@H]2O1 | -78.2 |
| CCCc1cc(N2CCC(NCCc3ccc(O)cc3)CC2)nc(C)n1 | -6 |
| Cc1cnc(C(=O)N2CC(=O)N(c3ccccc3Cl)CC2C)cn1 (configuration not stated) | -8.23 |
| Cc1ccc(S(=O)(=O)N2C[C@H]3C[C@H](NC(=O)c4cscn4)[C@H]3C2)cc1 | 12 |
| CCC1CCCCN1S(=O)(=O)c1c(C)noc1C (configuration not stated) | -9.35 |
| Cc1ncc(-c2ccnc(N[C@@H](C)CO)n2)c(C2CCCCC2)n1 | -20.7 |
| Cc1ccc(C(=O)NCc2ccc(N(C)C)cc2)cn1 | -6.23 |
| CC(=O)NC1CCN(c2ccnc(C3CCNCC3)c2)CC1 | -6.15 |
| O=C(NCCOc1ccc(Cl)cn1)NCCc1ccccn1 | 7.95 |
| CN1CCCCC1c1ncc2c(n1)CCN(CCCc1ccccc1)C2 (configuration not stated) | -30.5 |
| CCc1c(C)sc2nc3n(CCN(C)C)nc(SC)n3c(=O)c12 | 2.26 |
| Cc1cnc(N2CC3(CCN(Cc4cccnc4)C3)C2)nc1 | -2.36 |
| CCOCCN1CCN(C(C)C(=O)Nc2ccnn2C(C)C)CC1 (configuration not stated) | -7.87 |
| Cc1nc(CSc2ccc(C(F)(F)F)cn2)no1 | -3.38 |
| Cc1ccc(C(=O)NCC2Cc3ccccc3O2)cc1S(C)(=O)=O (configuration not stated) | 1.05 |
| Cc1cccc(CCC(=O)N2CCCC(c3cc(C(N)=O)[nH]n3)C2)c1 (configuration not stated) | -7.1 |
| CNS(=O)(=O)c1ccc(C(=O)N2CCCC2c2ccccc2)o1 (configuration not stated) | -7.67 |
| Cc1oc(-c2nc(C#N)c(NC3CC3)o2)cc1S(=O)(=O)N1CCCC1 | -9.95 |
| CCCc1nnc(N2CCN(c3ccccc3OCC)CC2)o1 | 3.88 |
| COCCNc1ccc(-c2noc([C@@H]3CCCN3)n2)cn1 | -1.57 |

| Compound | cytotoxicity at 10 µM [%] |
| --- | --- |
| O=C(c1ccccc1F)N1CCN(c2ccc(-n3cccc3)nn2)CC1 | 53.2 |
| O=C(CNCc1ccccc1Cn1cccn1)Nc1cnccn1 | 8.11 |
| c1cc(CN2CCCC(c3nnc(-c4cnccn4)o3)C2)ccn1 (configuration not stated) | -9.14 |
| Cc1cc(CNc2ccccc2N2CCCCC2)no1 | -1.31 |
| COc1ccc(C(=O)N2CCO[C@H]3[C@@H](OCC4CC4)CC[C@@H]32)cc1F | 19.1 |
| CC(C)(C)C(O)CN1CCN(C(=O)c2cccc3[nH]ncc23)CC1 (configuration not stated) | 5.93 |
| CC(C(=O)NC(C)(C)C)S(=O)(=O)Cc1noc(C(C)(C)C)n1 (configuration not stated) | -10.8 |
| CCCn1ccnc1CN1CCC(Oc2ccc(Cl)cc2)(C(=O)O)CC1 | 3.47 |
| CC(C)Cc1cc(CNc2nc(-c3cccnc3)nc3c2CNC3)no1 | 1.95 |
| Cc1ccccc1CN1CCCC1c1cccc(Nc2nccs2)n1 (configuration not stated) | 13.3 |
| COc1ccc(NC(=O)c2cnc(N3CCN(C)CC3)nc2C)cc1 | -3.45 |
| Cc1ncsc1CNc1cccc(OCCN2CCCC2)c1 | -3.35 |
| CCOc1ccnc(N2CCN(C(=O)c3ccncc3)CC2)n1 | -4.6 |
| O=C(c1ccc(-c2cn[nH]c2)nc1)N1CCC(N2CCOCC2)CC1 | 1.38 |
| Cc1ccc2cc(C(=O)N3CCN(C(=O)N(C)C)CC3)ccc2n1 | -52.1 |
| CC(C)(C)n1ncc2c(=O)[nH]c(N3CCN(CCO)CC3)nc21 | -13.3 |
| CC(C)S(=O)(=O)N1CCN(C(=O)c2cnn(C)c2Cl)CC1 | 1.6 |
| O=C1CCCN1Cc1nnn2c1CN(c1cccnc1)CCC2 | 3.48 |
| O=C1N(C2CCCCC2)CCCC12CCN(S(=O)(=O)c1cccnc1)C2 (configuration not stated) | 6 |
| COc1ccc(NC(=O)c2cc3c([nH]c2=O)CCCC3=O)c(OC)c1 | -0.0455 |
| C=C(Cl)CN1CCC(C(=O)c2cc(F)ccc2F)CC1 | -7.26 |
| Cc1ccc(N2CCCN(C(=O)c3c(C)oc(C)c3C)CC2)nn1 | 5.46 |
| COc1ccnc(N2CCC3(CCCN(CC4CC4)C3=O)C2)n1 (configuration not stated) | 1.13 |

| Compound | cytotoxicity at 10 µM [%] |
| --- | --- |
| Cc1nc(CN2CCN(Cc3nccn3C)CC2)no1 | 3.44 |
| Cc1nc(O)cc(C2CCCN(C(=O)c3cccc(N(C)C)c3)C2)n1 (configuration not stated) | -6.47 |
| CN1CCN(Cc2cccnc2)C2(CCN(C3CCOCC3)C2)C1=O (configuration not stated) | -5.87 |
| CC(C)(CO)CCCNC(=O)NC1(c2ccccc2F)CC1 | 9.08 |
| COc1ccc(C(=O)Nc2ccc3ncn(C(C)C)c(=O)c3c2)cc1 | 4.04 |
| CN(Cc1ccccn1)C(=O)c1nn(C)c2c1CCN(CC1CC1)C2 | -1.68 |
| CC(=O)Nc1ccc(Cl)c(C(=O)N(C)Cc2nc(C)c[nH]2)c1 | 1.37 |
| O=C(NCC1CCN(c2ncccn2)CC1)c1cnccn1 | 2.84 |
| CCc1nnsc1C(=O)NCCCC(CC)(CC)C1OCCO1 | 5.95 |
| NC(=O)Cn1cc(NC(=O)N2CCN(c3ccc(F)cc3)CC2)cn1 | -12.9 |
| CN1CC(=O)N(c2ccsc2)CC12CCN(S(=O)(=O)C1CC1)C2 (configuration not stated) | -0.298 |
| CC(C)CC(=O)NS(=O)(=O)c1ccc2c(c1)OCCCO2 | -9.02 |
| CCn1c(O)c(C(C)=O)c2cc(C)ccc21 | -8.24 |
| Cc1ccc2c(c1)OC(C)CN2C(=O)CCc1cscn1 (configuration not stated) | -48.5 |
| CN(Cc1noc(C(C)(C)C)n1)C1CCCN(c2cccnn2)C1 (configuration not stated) | -7.96 |
| O=C(Nc1ccc(F)cc1)N(CCC(F)(F)F)C[C@H](O)CO | -7.8 |
| Cn1nc2c(cc1=O)CN(CC(=O)Nc1nncs1)CC2 | -9.55 |
| O=C(NCc1csc(Br)c1)c1ccc(=O)[nH]n1 | 1.66 |
| Cn1cccc1C(=O)N1C[C@@H]2CCN(c3cccnc3)C[C@@H]2C1 | -58.3 |
| CCN1CCC(NC(=O)CN2CC(n3nc(C)cc3C)C2)CC1 | -4.44 |
